In brackets after ≈: the same amount, converted by molar mass.
Legend:
Streptococcus pneumoniae [1] = test: Antibacterial activity against Streptococcus pneumoniae M86A overexpressing patA, patB and inactivated patA with single mutation by standardized agar doubling dilution method; format: functional
Outline: (§1)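 MICs were determined by agar doubling dilution following BSAC guidelines, with no efflux inhibitor. Strains were grown in brain heart infusion broth for 24 h at 37°C in 5% CO2. Species identity was confirmed by Gram stain, optochin sensitivity and capsule test. Control strain R6 was tested alongside.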

Streptococcus pneumoniae [2] = test: Antibacterial activity against Streptococcus pneumoniae M46B overexpressing patA, patB and inactivated patB with single mutation by standardized agar doubling dilution method in presence of 20 ug/ml reserpine efflux pump inhibitor; format: functional
Outline: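 MICs were determined by BSAC agar doubling dilution in the presence of reserpine at 20 μg/ml. Strains were grown in BHI broth for 24 h at 37°C in 5% CO2, with R6 as control. Synergy was defined as an MIC drop of ≥2 dilutions with the inhibitor.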

Streptococcus pneumoniae [3] = test: Antibacterial activity against fluoroquinolone-resistant Streptococcus pneumoniae M100 FQ-R overexpressing patA, patB by standardized agar doubling dilution method; format: functional
Outline: (§2)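 MIC by agar doubling dilution per BSAC guidelines; strains pregrown in brain heart infusion broth 24 h, 37°C, 5% CO2. MICs measured alone and with efflux pump inhibitors reserpine (20 μg/ml) or sodium orthovanadate (50 μM); synergy defined as ≥2-dilution MIC reduction in presence of inhibitor.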

Streptococcus pneumoniae [4] = test: Antibacterial activity against Streptococcus pneumoniae M309 overexpressing patA, patB and inactivated patB with single mutation by standardized agar doubling dilution method in presence of 50 uM sodium orthovanadate efflux pump inhibitor; format: functional
Outline: (§3)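 MICs determined by BSAC standardized agar doubling dilution. Strains were grown in brain heart infusion broth for 24 h at 37°C in 5% CO2. Inhibitor arms had reserpine at 20 μg/ml or sodium orthovanadate at 50 μM in the agar. Mutants were made by transforming magellan2 insertion amplimers into clinical isolates and selecting on spectinomycin 100 mg/liter, with a no-DNA spontaneous-mutation control.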

Streptococcus pneumoniae [5] = test: Antibacterial activity against Streptococcus pneumoniae M317 overexpressing patA, patB and inactivated patB with single mutation by standardized agar doubling dilution method; format: functional; outline: as §1
Streptococcus pneumoniae [6] = test: Antibacterial activity against Streptococcus pneumoniae M45B overexpressing patA, patB and inactivated patB with single mutation by standardized agar doubling dilution method; format: functional; outline: as §1
Streptococcus pneumoniae [7] = test: Antibacterial activity against Streptococcus pneumoniae M46A overexpressing patA, patB and inactivated patA with single mutation by standardized agar doubling dilution method in presence of 50 uM sodium orthovanadate efflux pump inhibitor; format: functional
Outline: (§4)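 MICs were determined by BSAC agar doubling dilution in the presence of sodium orthovanadate at 50 μM. Cultures were grown in BHI broth for 24 h at 37°C in 5% CO2, with R6 as control. Synergy was defined as an MIC reduction of ≥2 dilutions with the inhibitor present.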

Streptococcus pneumoniae [8] = test: Antibacterial activity against Streptococcus pneumoniae M301 overexpressing patA, patB and inactivated patA with single mutation by standardized agar doubling dilution method in presence of 20 ug/ml reserpine efflux pump inhibitor; format: functional; outline: as §3
Streptococcus pneumoniae [9] = test: Antibacterial activity against Streptococcus pneumoniae M300 overexpressing patA, patB and inactivated patA with single mutation by standardized agar doubling dilution method in presence of 20 ug/ml reserpine efflux pump inhibitor; format: functional; outline: as §3
Streptococcus pneumoniae [10] = test: Antibacterial activity against Streptococcus pneumoniae M300 overexpressing patA, patB and inactivated patA with single mutation by standardized agar doubling dilution method in presence of 50 uM sodium orthovanadate efflux pump inhibitor; format: functional; outline: as §3
Streptococcus pneumoniae [11] = test: Antibacterial activity against fluoroquinolone-resistant Streptococcus pneumoniae M79 FQ-R overexpressing patA, patB by standardized agar doubling dilution method; format: functional
Outline: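 Clinical S. pneumoniae isolates grown in BHI broth 24 h at 37°C in 5% CO2. MICs by agar doubling dilution per BSAC guidelines, alone or with efflux inhibitor reserpine (20 μg/ml) or sodium orthovanadate (50 μM). Synergy defined as ≥2-dilution MIC reduction in presence of inhibitor.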

Streptococcus pneumoniae [12] = test: Antibacterial activity against Streptococcus pneumoniae M87B overexpressing patA, patB and inactivated patB with single mutation by standardized agar doubling dilution method; format: functional; outline: as §1
Streptococcus pneumoniae [13] = test: Antibacterial activity against Streptococcus pneumoniae M45A overexpressing patA, patB and inactivated patA with single mutation by standardized agar doubling dilution method in presence of 50 uM sodium orthovanadate efflux pump inhibitor; format: functional; outline: as §4
Streptococcus pneumoniae [14] = test: Antibacterial activity against fluoroquinolone, dye-susceptible Streptococcus pneumoniae M295 S overexpressing patA, patB by standardized agar doubling dilution method in presence of 50 uM sodium orthovanadate efflux pump inhibitor; format: functional; outline: as §2
Streptococcus pneumoniae [15] = test: Antibacterial activity against fluoroquinolone, dye-resistant Streptococcus pneumoniae M45 overexpressing patA, patB by standardized agar doubling dilution method in presence of 50 uM sodium orthovanadate efflux pump inhibitor; format: functional
Outline: (§5)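 MIC by agar doubling dilution following BSAC guidelines. Strains grown in brain heart infusion broth 24 h at 37°C in 5% CO2. Where an efflux pump inhibitor applies, MIC redetermined with reserpine at 20 μg/ml or sodium orthovanadate at 50 μM. Synergy taken as a fall in MIC of ≥2 dilutions with inhibitor present. Dye resistance defined relative to R6 (both dyes ≥2 dilutions higher).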

Streptococcus pneumoniae [16] = test: Antibacterial activity against fluoroquinolone, dye-susceptible Streptococcus pneumoniae by standardized agar doubling dilution method in presence of 20 ug/ml reserpine efflux pump inhibitor; format: functional; outline: as §5
Streptococcus pneumoniae [17] = test: Antibacterial activity against Streptococcus pneumoniae M307 overexpressing patA, patB and inactivated patB with single mutation by standardized agar doubling dilution method in presence of 20 ug/ml reserpine efflux pump inhibitor; format: functional; outline: as §3
Streptococcus pneumoniae [18] = test: Antibacterial activity against Streptococcus pneumoniae M298 overexpressing patA, patB and inactivated patA with single mutation by standardized agar doubling dilution method in presence of 50 uM sodium orthovanadate efflux pump inhibitor; format: functional; outline: as §3
Streptococcus pneumoniae [19] = test: Antibacterial activity against fluoroquinolone, dye-resistant Streptococcus pneumoniae M296 overexpressing patA, patB by standardized agar doubling dilution method in presence of 50 uM sodium orthovanadate efflux pump inhibitor; format: functional; outline: as §5
Streptococcus pneumoniae [20] = test: Antibacterial activity against fluoroquinolone, dye-resistant Streptococcus pneumoniae M87 overexpressing patA, patB by standardized agar doubling dilution method in presence of 50 uM sodium orthovanadate efflux pump inhibitor; format: functional; outline: as §5
Streptococcus pneumoniae [21] = test: Antibacterial activity against Streptococcus pneumoniae M50A overexpressing patA, patB and inactivated patA with single mutation by standardized agar doubling dilution method; format: functional; outline: as §1
Streptococcus pneumoniae [22] = test: Antibacterial activity against fluoroquinolone-resistant Streptococcus pneumoniae by standardized agar doubling dilution method in presence of 20 ug/ml reserpine efflux pump inhibitor; format: functional; outline: as §5
Streptococcus pneumoniae [23] = test: Antibacterial activity against fluoroquinolone, dye-resistant Streptococcus pneumoniae M297 overexpressing patA, patB by standardized agar doubling dilution method in presence of 50 uM sodium orthovanadate efflux pump inhibitor; format: functional; outline: as §5
Streptococcus pneumoniae [24] = test: Antibacterial activity against fluoroquinolone-resistant Streptococcus pneumoniae M97 FQ-R overexpressing patA, patB by standardized agar doubling dilution method; format: functional; outline: as §2
Streptococcus pneumoniae [25] = test: Antibacterial activity against Streptococcus pneumoniae M298 overexpressing patA, patB and inactivated patA with single mutation by standardized agar doubling dilution method
Streptococcus pneumoniae [26] = test: Antibacterial activity against Streptococcus pneumoniae M306 overexpressing patA, patB and inactivated patB with single mutation by standardized agar doubling dilution method; format: functional; outline: as §3
Streptococcus pneumoniae [27] = test: Antibacterial activity against Streptococcus pneumoniae M317 overexpressing patA, patB and inactivated patB with single mutation by standardized agar doubling dilution method in presence of 50 uM sodium orthovanadate efflux pump inhibitor; format: functional; outline: as §4

Compound	MIC (Streptococcus pneumoniae [1]) [µg/mL]	MIC (Streptococcus pneumoniae [2]) [µg/mL]	MIC (Streptococcus pneumoniae [3]) [µg/mL]	MIC (Streptococcus pneumoniae [4]) [µg/mL]	MIC (Streptococcus pneumoniae [5]) [µg/mL]	MIC (Streptococcus pneumoniae [6]) [µg/mL]	MIC (Streptococcus pneumoniae [7]) [µg/mL]	MIC (Streptococcus pneumoniae [8]) [µg/mL]	MIC (Streptococcus pneumoniae [9]) [µg/mL]	MIC (Streptococcus pneumoniae [10]) [µg/mL]	MIC (Streptococcus pneumoniae [11]) [µg/mL]	MIC (Streptococcus pneumoniae [12]) [µg/mL]	MIC (Streptococcus pneumoniae [13]) [µg/mL]	MIC (Streptococcus pneumoniae [14]) [µg/mL]	MIC (Streptococcus pneumoniae [15]) [µg/mL]	MIC90 (Streptococcus pneumoniae [16]) [µg/mL]	MIC (Streptococcus pneumoniae [17]) [µg/mL]	MIC (Streptococcus pneumoniae [18]) [µg/mL]	MIC (Streptococcus pneumoniae [19]) [µg/mL]	MIC (Streptococcus pneumoniae [20]) [µg/mL]	other results
CC[n+]1c(-c2ccccc2)c2cc(N)ccc2c2ccc(N)cc21.[Br-] [HOMIDIUM BROMIDE]	0.5	0.5	4	8	0.5	0.5	0.5	0.5	0.5	0.5	2	0.5	0.5	0.5	1	0.25	0.5	0.5	2	1	MIC (Streptococcus pneumoniae [21]): 0.5 µg/mL; MIC90 (Streptococcus pneumoniae [22]): 0.5 µg/mL; MIC (Streptococcus pneumoniae [23]): 1 µg/mL; MIC (Streptococcus pneumoniae [24]): 4 µg/mL; MIC (Streptococcus pneumoniae [25]): 0.5 µg/mL; MIC (Streptococcus pneumoniae [26]): 0.25 µg/mL; MIC (Streptococcus pneumoniae [27]): 0.5 µg/mL
O=C(O)c1cn(C2CC2)c2cc(N3CCNCC3)c(F)cc2c1=O [CIPROFLOXACIN]	1 (≈ 3.02 µM)	0.12	8 (≈ 24.1 µM)	2	8 (≈ 24.1 µM)	1 (≈ 3.02 µM)	0.12	8	2	2	32 (≈ 96.6 µM)	8 (≈ 24.1 µM)	1	0.25	1	0.5	8	8	8	16	MIC (Streptococcus pneumoniae [21]): 4 µg/mL (≈ 12.1 µM); MIC90 (Streptococcus pneumoniae [22]): 4 µg/mL; MIC (Streptococcus pneumoniae [23]): 8 µg/mL; MIC (Streptococcus pneumoniae [24]): 8 µg/mL (≈ 24.1 µM); MIC (Streptococcus pneumoniae [25]): 8 µg/mL (≈ 24.1 µM); MIC (Streptococcus pneumoniae [26]): 4 µg/mL (≈ 12.1 µM); MIC (Streptococcus pneumoniae [27]): 8 µg/mL
